pIC50, pKi: −log10 of the molar value.
Columns and labels:
[1] = target: Sodium-dependent dopamine transporter (Homo sapiens, UniProt Q01959); assay: Displacement of [3H]WIN-35428 from DAT
How it was run: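 Competitive radioligand binding at the dopamine transporter, with 0.5 nM [3H]WIN35,428 as the final radioligand concentration. Compounds were tested as HCl salts. Values are means ± standard error of three or four experiments, each run in duplicate.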

[2] = target: Sodium-dependent serotonin transporter (Homo sapiens, UniProt P31645); assay: Displacement of [3H]paroxetine from 5HTT
Sequence of Sodium-dependent serotonin transporter (P31645 whole entry): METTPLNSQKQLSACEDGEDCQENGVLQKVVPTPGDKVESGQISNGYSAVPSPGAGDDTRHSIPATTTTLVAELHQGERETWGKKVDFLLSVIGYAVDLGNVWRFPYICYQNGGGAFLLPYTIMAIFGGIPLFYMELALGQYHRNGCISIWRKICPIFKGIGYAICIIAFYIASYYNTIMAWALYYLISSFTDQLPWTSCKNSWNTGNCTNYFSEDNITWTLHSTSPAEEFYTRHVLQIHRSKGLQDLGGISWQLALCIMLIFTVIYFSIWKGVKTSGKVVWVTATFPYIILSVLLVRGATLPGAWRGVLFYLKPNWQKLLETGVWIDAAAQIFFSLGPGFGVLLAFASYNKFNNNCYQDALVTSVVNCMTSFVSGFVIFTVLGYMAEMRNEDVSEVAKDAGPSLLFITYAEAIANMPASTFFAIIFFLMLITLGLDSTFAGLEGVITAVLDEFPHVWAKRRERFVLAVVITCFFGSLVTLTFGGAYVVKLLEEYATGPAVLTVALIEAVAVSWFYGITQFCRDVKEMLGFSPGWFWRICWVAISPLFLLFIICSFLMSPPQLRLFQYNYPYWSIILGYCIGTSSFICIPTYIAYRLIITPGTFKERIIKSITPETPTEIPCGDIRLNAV
How it was run: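 Competitive radioligand binding at the serotonin transporter, with 0.2 nM [3H]paroxetine as the final radioligand concentration. Compounds were tested as HCl salts. Values are means ± standard error of three or four experiments, each run in duplicate.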

[3] = target: Sodium-dependent noradrenaline transporter (Homo sapiens, UniProt P23975); assay: Displacement of [3H]nisoxetine from NET
Sequence of Sodium-dependent noradrenaline transporter (P23975 whole entry): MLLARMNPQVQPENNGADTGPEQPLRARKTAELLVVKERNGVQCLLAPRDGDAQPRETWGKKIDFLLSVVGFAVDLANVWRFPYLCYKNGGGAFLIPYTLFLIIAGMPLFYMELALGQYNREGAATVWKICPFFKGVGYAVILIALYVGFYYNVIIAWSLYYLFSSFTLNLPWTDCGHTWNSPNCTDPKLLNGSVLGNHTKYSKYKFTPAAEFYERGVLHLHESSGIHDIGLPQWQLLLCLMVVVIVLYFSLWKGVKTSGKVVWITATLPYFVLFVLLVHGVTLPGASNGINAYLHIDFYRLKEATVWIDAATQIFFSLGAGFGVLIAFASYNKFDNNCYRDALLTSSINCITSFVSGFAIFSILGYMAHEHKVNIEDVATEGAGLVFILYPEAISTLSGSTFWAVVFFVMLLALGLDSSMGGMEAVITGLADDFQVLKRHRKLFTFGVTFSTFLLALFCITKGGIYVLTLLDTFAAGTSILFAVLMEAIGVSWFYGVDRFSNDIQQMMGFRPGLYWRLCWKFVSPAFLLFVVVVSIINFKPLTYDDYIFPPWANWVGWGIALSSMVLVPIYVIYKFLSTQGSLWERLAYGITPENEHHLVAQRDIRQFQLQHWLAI

Sequence of Sodium-dependent dopamine transporter (Q01959 whole entry): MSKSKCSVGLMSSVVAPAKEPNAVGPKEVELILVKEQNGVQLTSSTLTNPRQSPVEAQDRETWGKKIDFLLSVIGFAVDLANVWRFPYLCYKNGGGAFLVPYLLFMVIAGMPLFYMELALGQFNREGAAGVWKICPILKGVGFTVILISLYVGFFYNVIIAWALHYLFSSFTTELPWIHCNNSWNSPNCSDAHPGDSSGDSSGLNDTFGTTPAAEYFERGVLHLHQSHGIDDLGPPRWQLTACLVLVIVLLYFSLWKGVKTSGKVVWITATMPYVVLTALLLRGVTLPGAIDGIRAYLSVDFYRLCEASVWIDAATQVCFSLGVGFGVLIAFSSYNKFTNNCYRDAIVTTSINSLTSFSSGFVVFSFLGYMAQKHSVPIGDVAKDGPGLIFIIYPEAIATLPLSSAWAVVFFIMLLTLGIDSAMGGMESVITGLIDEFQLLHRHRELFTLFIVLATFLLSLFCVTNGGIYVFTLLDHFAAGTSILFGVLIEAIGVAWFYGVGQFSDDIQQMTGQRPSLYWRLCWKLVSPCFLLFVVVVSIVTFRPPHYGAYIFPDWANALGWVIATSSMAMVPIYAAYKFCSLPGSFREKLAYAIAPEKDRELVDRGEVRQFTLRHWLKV

`COc1ccc(-c2cc([C@@H]3C4CCC(C[C@@H]3c3ccc(Cl)cc3)N4C)on2)cc1` (some centres not stated) was tested. Which pIC50 [1] did it give?
Its pIC50 is 8.80.

And the pKi [2]?
Its pKi is 6.27.

What about the pKi [3] of the same compound?
Its pKi is 6.34.

`COc1ccc(-c2cc([C@@H]3C4CCC(C[C@@H]3c3ccc(C)cc3)N4C)on2)cc1` (some centres not stated) was tested. Which pIC50 [1] did it give?
Its pIC50 is 8.41.

What about the pKi [2] of the same compound?
Its pKi is 6.44.

And the pKi [3]?
Its pKi is 6.34.

Which results are given for `Cc1ccc([C@H]2CC3CCC([C@H]2c2onc(C)c2-c2ccc(Cl)cc2)N3C)cc1` (some centres not stated)?
pIC50 [1]: 7.18; pKi [2]: 6.06; pKi [3]: 6.28

Which results are given for `COc1ccc(-c2c(C)noc2[C@@H]2C3CCC(C[C@@H]2c2ccc(Cl)cc2)N3C)cc1` (some centres not stated)?
pIC50 [1]: 7.09; pKi [2]: 5.74; pKi [3]: < 5.70

`Cc1ccc(-c2cc([C@@H]3C4CCC(C[C@@H]3c3ccc(Cl)cc3)N4C)on2)cc1` (some centres not stated) was tested. Which pIC50 [1] did it give?
The pIC50 was 8.39.

What about the pKi [2] of the same compound?
Its pKi is 6.28.

And the pKi [3]?
The pKi was 5.99.

`Cc1ccc([C@H]2CC3CCC([C@H]2c2cc(-c4ccc(F)cc4)no2)N3C)cc1` (some centres not stated) was tested. Which pIC50 [1] did it give?
Its pIC50 is 8.19.

What about the pKi [2] of the same compound?
Its pKi is under 5.70.

What about the pKi [3] of the same compound?
Its pKi is 6.26.

`Cc1ccc([C@H]2CC3CCC([C@H]2c2cc(-c4ccc(Cl)cc4)no2)N3C)cc1` (some centres not stated) was tested. Which pIC50 [1] did it give?
The pIC50 was 8.06.

What about the pKi [2] of the same compound?
The pKi was under 5.70.

What about the pKi [3] of the same compound?
Its pKi is under 5.70.

Which results are given for `Cc1ccc([C@H]2CC3CCC([C@H]2c2onc(C)c2-c2ccc(F)cc2)N3C)cc1` (some centres not stated)?
pIC50 [1]: 7.12; pKi [2]: < 5.70; pKi [3]: 6.46

How did the pIC50 [1] turn out when `Cc1noc([C@@H]2C3CCC(C[C@@H]2c2ccc(Cl)cc2)N3C)c1-c1ccc(Cl)cc1` (some centres not stated) was run?
Its pIC50 is 7.16.

And the pKi [2]?
The pKi was 6.41.

And the pKi [3]?
The pKi was 6.10.

Which results are given for `Cc1ccc([C@H]2CC3CCC([C@H]2c2cc(Cc4ccc(F)cc4)no2)N3C)cc1` (some centres not stated)?
pIC50 [1]: 8.23; pKi [2]: 6.95; pKi [3]: 6.34

How did the pIC50 [1] turn out when `Cc1ccc([C@H]2CC3CCC([C@H]2c2cc(Cc4ccc(Cl)cc4)no2)N3C)cc1` (some centres not stated) was run?
The pIC50 was 7.65.

What about the pKi [2] of the same compound?
The pKi was 7.07.

And the pKi [3]?
Its pKi is 6.08.

With `Cc1ccc(Cc2cc([C@@H]3C4CCC(C[C@@H]3c3ccc(C)cc3)N4C)on2)cc1` (some centres not stated) as the compound, how does the pIC50 [1] read?
Its pIC50 is 8.16.

What about the pKi [2] of the same compound?
The pKi was 7.05.

What about the pKi [3] of the same compound?
Its pKi is 6.11.

`COc1ccc(Cc2cc([C@@H]3C4CCC(C[C@@H]3c3ccc(Cl)cc3)N4C)on2)cc1` (some centres not stated) was tested. Which pIC50 [1] did it give?
Its pIC50 is 8.21.

And the pKi [2]?
The pKi was 7.84.

And the pKi [3]?
Its pKi is 6.46.

`COc1ccc(Cc2cc([C@@H]3C4CCC(C[C@@H]3c3ccc(C)cc3)N4C)on2)cc1` (some centres not stated) was tested. Which pIC50 [1] did it give?
The pIC50 was 8.02.

What about the pKi [2] of the same compound?
Its pKi is 7.39.

What about the pKi [3] of the same compound?
Its pKi is 6.45.

With `COc1ccc(-c2c(C)noc2[C@@H]2C3CCC(C[C@@H]2c2ccc(C)cc2)N3C)cc1` (some centres not stated) as the compound, how does the pIC50 [1] read?
Its pIC50 is 6.92.

And the pKi [2]?
The pKi was under 5.70.

What about the pKi [3] of the same compound?
The pKi was 5.89.

`CN1C2CCC1[C@@H](c1cc(Cc3ccc(F)cc3)no1)[C@@H](c1ccc(Cl)cc1)C2` (some centres not stated) was tested. Which pIC50 [1] did it give?
Its pIC50 is 8.07.

And the pKi [2]?
The pKi was 7.14.

What about the pKi [3] of the same compound?
Its pKi is 6.36.

How did the pIC50 [1] turn out when `Cc1ccc(-c2c(C)noc2[C@@H]2C3CCC(C[C@@H]2c2ccc(C)cc2)N3C)cc1` (some centres not stated) was run?
The pIC50 was 6.76.

What about the pKi [2] of the same compound?
The pKi was 6.00.

And the pKi [3]?
Its pKi is under 5.70.

How did the pIC50 [1] turn out when `CN1C2CCC1[C@@H](c1cc(-c3ccc(F)cc3)no1)[C@@H](c1ccc(Cl)cc1)C2` (some centres not stated) was run?
Its pIC50 is 8.73.

What about the pKi [2] of the same compound?
Its pKi is 6.18.

And the pKi [3]?
The pKi was 6.26.

Which results are given for `Cc1noc([C@@H]2C3CCC(C[C@@H]2c2ccc(Cl)cc2)N3C)c1-c1ccc(F)cc1` (some centres not stated)?
pIC50 [1]: 6.95; pKi [2]: 6.04; pKi [3]: 6.33

What does the source list for `Cc1ccc(-c2cc([C@@H]3C4CCC(C[C@@H]3c3ccc(C)cc3)N4C)on2)cc1` (some centres not stated)?
pIC50 [1]: 7.89; pKi [2]: < 5.70; pKi [3]: < 5.70

How did the pIC50 [1] turn out when `CN1C2CCC1[C@@H](c1cc(-c3ccc(Cl)cc3)no1)[C@@H](c1ccc(Cl)cc1)C2` (some centres not stated) was run?
The pIC50 was 8.19.

And the pKi [2]?
The pKi was under 5.70.

And the pKi [3]?
Its pKi is under 5.70.

`Cc1ccc(-c2c(C)noc2[C@@H]2C3CCC(C[C@@H]2c2ccc(Cl)cc2)N3C)cc1` (some centres not stated) was tested. Which pIC50 [1] did it give?
The pIC50 was 6.87.

And the pKi [2]?
Its pKi is 6.53.

And the pKi [3]?
Its pKi is under 5.70.

How did the pIC50 [1] turn out when `Cc1ccc(Cc2cc([C@@H]3C4CCC(C[C@@H]3c3ccc(Cl)cc3)N4C)on2)cc1` (some centres not stated) was run?
Its pIC50 is 7.66.

And the pKi [2]?
Its pKi is 7.37.

What about the pKi [3] of the same compound?
Its pKi is 5.96.

How did the pIC50 [1] turn out when `CN1C2CCC1[C@@H](c1cc(Cc3ccc(Cl)cc3)no1)[C@@H](c1ccc(Cl)cc1)C2` (some centres not stated) was run?
The pIC50 was 7.76.

What about the pKi [2] of the same compound?
The pKi was 7.10.

What about the pKi [3] of the same compound?
Its pKi is 6.17.
